Results published in ChEMBL document CHEMBL1134654, “Alpha-amino acid phenolic ester derivatives: novel water-soluble general anesthetic agents which allosterically modulate GABA(A) receptors” (J Med Chem, 2001).
pEC50: −log10 of the molar value.

What was measured:
[1] = target: T1, GABA-A receptor; alpha-1/beta-3/gamma-2 (Homo sapiens, UniProt P14867+P18507+P28472); assay: GABA-modulatory action compound was evaluated on Oocytes expressing recombinant human alpha-1-beta-3-gamma-2L GABA A receptor at concentrations of >=100 micro<M; type: protein-complex assay
T1 sequence (P14867 whole entry): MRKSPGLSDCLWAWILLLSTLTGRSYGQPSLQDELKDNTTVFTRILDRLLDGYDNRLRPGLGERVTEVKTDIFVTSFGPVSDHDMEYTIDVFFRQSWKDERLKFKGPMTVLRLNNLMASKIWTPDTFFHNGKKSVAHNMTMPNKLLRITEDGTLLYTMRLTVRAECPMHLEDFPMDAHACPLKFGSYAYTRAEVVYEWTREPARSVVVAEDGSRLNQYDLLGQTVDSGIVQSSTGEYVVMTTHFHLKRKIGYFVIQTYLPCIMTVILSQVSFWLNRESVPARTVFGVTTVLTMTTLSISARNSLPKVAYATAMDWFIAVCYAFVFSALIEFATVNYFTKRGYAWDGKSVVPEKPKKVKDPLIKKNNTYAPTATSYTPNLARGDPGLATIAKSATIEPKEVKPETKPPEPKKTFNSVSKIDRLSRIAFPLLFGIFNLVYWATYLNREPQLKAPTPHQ
T1 sequence (P18507 whole entry): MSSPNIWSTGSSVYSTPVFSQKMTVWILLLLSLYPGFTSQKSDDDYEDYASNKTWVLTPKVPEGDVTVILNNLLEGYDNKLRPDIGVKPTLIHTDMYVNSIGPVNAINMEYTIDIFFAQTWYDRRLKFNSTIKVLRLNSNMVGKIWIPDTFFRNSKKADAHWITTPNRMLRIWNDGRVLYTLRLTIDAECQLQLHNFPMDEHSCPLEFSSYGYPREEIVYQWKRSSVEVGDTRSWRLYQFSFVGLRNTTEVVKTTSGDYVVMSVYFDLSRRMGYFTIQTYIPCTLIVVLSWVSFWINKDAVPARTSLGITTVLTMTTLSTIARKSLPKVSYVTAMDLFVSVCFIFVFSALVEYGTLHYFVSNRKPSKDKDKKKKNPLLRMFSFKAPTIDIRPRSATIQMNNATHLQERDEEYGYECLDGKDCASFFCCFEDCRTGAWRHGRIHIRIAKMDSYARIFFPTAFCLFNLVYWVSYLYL
T1 sequence (P28472 whole entry): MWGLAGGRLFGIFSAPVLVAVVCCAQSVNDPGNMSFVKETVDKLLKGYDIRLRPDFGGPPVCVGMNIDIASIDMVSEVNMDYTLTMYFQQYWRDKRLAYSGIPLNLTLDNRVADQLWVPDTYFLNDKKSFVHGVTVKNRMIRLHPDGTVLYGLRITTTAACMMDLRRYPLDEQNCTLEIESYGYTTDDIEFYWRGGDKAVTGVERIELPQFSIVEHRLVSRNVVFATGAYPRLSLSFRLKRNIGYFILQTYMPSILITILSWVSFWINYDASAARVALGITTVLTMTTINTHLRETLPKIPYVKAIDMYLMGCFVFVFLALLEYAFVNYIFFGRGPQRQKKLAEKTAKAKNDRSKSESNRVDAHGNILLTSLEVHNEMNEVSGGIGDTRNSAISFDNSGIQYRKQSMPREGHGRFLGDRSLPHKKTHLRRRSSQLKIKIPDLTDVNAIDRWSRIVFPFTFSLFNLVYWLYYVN
Procedure, shortened: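 Oocytes expressing human α1β3γ2L receptors, used 2–12 days after cRNA injection, were recorded with two electrodes at 18–22 °C. […] Compound was preapplied 30–60 s, then co-applied with EC10 GABA. Peak current was read manually; EC50 came from the fitted curve; mean ± s.e.mean.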

[2] = target: T1, GABA-A receptor; alpha-1/beta-3/gamma-2; assay: GABA-mimetic action on Oocytes expressing human alpha-1-beta-3-gamma-2L GABA-A receptor subunits at >=100 uM
Mus musculus = assay: Loss of righting reflex following i.v. administration in mice.; type: functional
Procedure, shortened: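 Male MF-1 mice in groups of eight given compound in saline iv via lateral tail vein over 10 s (10 mL/kg). Doses on a umol/kg scale, extra doses added to narrow range. Animals boxed separately; loss of righting reflex lasting ≥30 s scored. HD50 with 95% confidence limits by probit analysis.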

[3] = target: GABA-A receptor; anion channel (Rattus norvegicus) (UniProt O09028+P15431+P18506+P18508+P19969+P20236+P23574+P23576+P28471+P28473+P30191+P62813+P63079+P63138+Q91ZM7+Q9ES14); assay: Ability to inhibit [35S]t-butyl-bicyclophosphorothionate binding by 50% to rat whole brain membrane; type: tissue-based
Procedure, shortened: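 Male Wistar rat whole-brain membranes, washed with four freeze–thaw cycles. 100 ug membrane protein incubated with [35S]TBPS (2 nM final) in 20 mM KH2PO4/200 mM KCl, pH 7.4, containing GABA 600 nM final. Incubated 150 min at about 22 °C on shaker; vacuum filtration through GF/B filters; scintillation counting. Nonspecific binding with 200 uM picrotoxin. Reported as IC50, mean ± SEM.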

Row | Compound | pEC50 [1] | pEC50 [2] | HD50 (Mus musculus) | TBPS IC50 [3]
1 | CC(C)c1cccc(C(C)C)c1O [PROPOFOL] | 5.39 | 4.30 |  | 
2 | COc1cccc(OC)c1C(=O)OCCN1CCc2ccccc2C1 |  |  | 19 µmol/kg | > 30 µM
3 | COc1cccc(OC)c1OC(=O)[C@@H](C)N1CCc2ccccc2C1 | 5.39 |  | 20.7 µmol/kg | 3.3 µM
4 | CCC(C(=O)Oc1c(OC)cc(C)cc1OC)N(CCOC)CCOC (stereo not drawn) |  |  | 21.7 µmol/kg | 29.3 µM
5 | CC[C@H](C(=O)Oc1c(OC)cccc1OC)N(CCOC)CCOC |  |  |  | 7.4 µM
6 | COCCN(CCOC)C(C(=O)Oc1c(OC)cccc1OC)C(C)C (stereo not drawn) |  |  | 26.9 µmol/kg | > 10 µM
7 | CC(C)c1cccc(C(C)C)c1OC(=O)CN1CCOCC1 |  |  | 98.1 µmol/kg | 
8 | COc1cccc(OC)c1OC(=O)C(C)N1CCc2ccccc2C1 (stereo not drawn) | 5.26 |  | 33.2 µmol/kg | 4.8 µM
9 | CCC(C(=O)Oc1c(OC)cccc1OC)N(CCOC)CCOC (stereo not drawn) |  |  |  | 24.3 µM
10 | CCC(C(=O)Oc1c(OC)cccc1OC)N1CCOCC1 (stereo not drawn) |  |  | 38 µmol/kg | > 10 µM
11 | CC[C@H](C(=O)Oc1c(OC)cc(C)cc1OC)N(CCOC)CCOC [ORG-24447] | 5.00 |  | 18 µmol/kg | 16 µM
12 | CCC[C@H](C(=O)Oc1c(OC)cccc1OC)N(CCOC)CCOC |  |  | 7.3 µmol/kg | 3.2 µM
13 | COc1cccc(OC)c1OC(=O)[C@@H](C)N1CCOCC1.Cl | 3.70 |  | 85.9 µmol/kg | > 100 µM
14 | COc1cccc(OC)c1OC(=O)[C@H](C)N1CCc2ccccc2C1 | < 4.00 |  | 82.6 µmol/kg | 23.8 µM
15 | COc1cc(C)cc(OC)c1OC(=O)C(C)(C)N1CCOCC1 |  |  | 53.8 µmol/kg | > 10 µM
16 | COc1cccc(OC)c1NC(=O)[C@@H](C)N1CCc2ccccc2C1 |  |  | 44.1 µmol/kg | > 10 µM
17 | COc1cccc(OC)c1OC(=O)C(c1ccccc1)N1CCOCC1 (stereo not drawn) |  |  | 39.6 µmol/kg | 66 µM
18 | CCCCC(C(=O)Oc1c(OC)cccc1OC)N(CCOC)CCOC (stereo not drawn) |  |  | 11 µmol/kg | 1.6 µM
19 | COc1cccc(OC)c1C(=O)NCCN1CCc2ccccc2C1 |  |  | 45.7 µmol/kg | > 100 µM
20 | CCCC(C(=O)Oc1c(OC)cccc1OC)N(CCOC)CCOC (stereo not drawn) |  |  | 12.4 µmol/kg | 7.7 µM
21 | CCC(C(=O)Oc1c(OC)cc(C)cc1OC)N1CCOCC1 (stereo not drawn) |  |  | 68.1 µmol/kg | 
